Laboratory results as given in paper PMC8592115 (ACS Medicinal Chemistry Letters, 2021).
Entries after “also recorded” stand apart in the source; their conditions may differ.

Assays:
[1] = target: T1, CXCL12 (Homo sapiens, UniProt P48061); test: 2D NMR chemical shift perturbation titration of 15N-CXCL12; assay type: binding; conditions: for precipitation/aggregation of CXCL12 on addition of compound: NMR titration samples
[2] = Qualitative solubility of compounds in NMR titration samples; assay type: physicochemical; conditions: samples prepared for NMR titration
Procedure, shortened: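 Test compound titrated into CXCL12 at increasing concentrations up to 1600 μM, with HSQC spectra recorded at each step. Solubility was scored against a cut-off of ≥1600 μM in these titration samples. Soluble compounds counted as binders if they also shifted at least two of residues I28, V39 and A40 by ≥0.5 ppm.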

[3] = target: T1, CXCL12; test: Calculation of ligand efficiency; conditions: Table 6; LLE = pKd – cLogP

| solubility, qualitative [2] | Compound | precipitation/aggregation of CXCL12 on addition of compound [1] | other results |
| --- | --- | --- | --- |
|  | O=C(O)c1ccc(Nc2nc(Nc3ccc(C(=O)O)cc3)nc(-c3ccccc3)n2)cc1 [Compound 9m] | caused aggregation and precipitation of the protein |  |
| insoluble; also recorded: low solubility | O=C(O)CSc1nc(SCC(=O)O)nc(-c2ccc(-c3ccccc3)cc2)n1 [Compound 13e] |  |  |
| qualitatively greater solubility | O=C(O)CSc1nc(SCC(=O)O)nc(-c2ccc(N3CCOCC3)cc2)n1 [Compound 13i] |  |  |
|  | O=C(O)CSc1nc(SCC(=O)O)nc(-c2cnc3ccccc3c2)n1 [Compound 13l] | precipitated the protein from solution; also recorded: caused CXCL12 to precipitate |  |
|  | O=C(O)CSc1nc(SCC(=O)O)nc(-c2ccc(Oc3ccccc3)cc2)n1 [Compound 13m] | precipitated the protein from solution; also recorded: caused CXCL12 to precipitate |  |
|  | O=C(O)CSc1nc(SCC(=O)O)nc(-c2ccoc2)n1 [Compound 13n] | precipitated the protein from solution; also recorded: caused CXCL12 to precipitate |  |
|  | O=C(O)CSc1nc(SCC(=O)O)nc(C2C3CC4CC(C3)CC2C4)n1 (centres unmarked) [Compound 17, 2,2'-((6-((1r,3r)-Adamantan-2-yl)-1,3,5-triazine-2,4-diyl)bis(sulfanediyl))diacetic acid] |  | Kd [1]: > 1600 µM |
|  | O=C(O)CSc1nc(SCC(=O)O)nc(C2=CCCCC2)n1 [Compound 20, 2,2'-((6-(Cyclohex-1-en-1-yl)-1,3,5-triazine-2,4-diyl)bis(sulfanediyl))diacetic acid] | caused the protein to precipitate; also recorded: b 20 caused CXCL12 to precipitate |  |
| notably more soluble than its analogues | O=C(O)CSc1nc(SCC(=O)O)nc(N2CCOCC2)n1 [Compound 24j] |  | LLE (lipophilic ligand efficiency) [3]: 2.07 |

| Compound | solubility, qualitative [2] | precipitation/aggregation of CXCL12 on addition of compound [1] | other results |
| --- | --- | --- | --- |
| O=C(O)CSc1nc(SCC(=O)O)nc(Sc2ccccc2)n1 [Compound 24a, 2,2'-((6-(Phenylthio)-1,3,5-triazine-2,4-diyl)bis(sulfanediyl))diacetic acid] | not as soluble as some of our other analogues |  |  |
